Activity calls are given as the source filed them. The calls are words filed in the database; no cut-off is given here.
Tests used:
Pseudomonas aeruginosa [1] = assay: Antimicrobial activity against Pseudomonas aeruginosa PAO1 grown as biofilm assessed as membrane integrity by BacLight Live/Dead staining; format: functional
In short: (§1)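 P. aeruginosa PAO1 reactor-grown biofilm coupons soaked in 10 mg/liter agent without stirring. Coupons stained 1 h in the dark with BacLight Syto9/propidium iodide or CTC (1.6 μg/ml, 37°C) plus DAPI (10 μg/ml), then imaged by confocal microscopy. Ratios are read at the point where plate-count culturability fell to 60%, normalized to untreated biofilm.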

Pseudomonas aeruginosa [2] = assay: Antimicrobial activity against Pseudomonas aeruginosa PAO1 grown as biofilm assessed as concentration and time required inactivate 2 log bacterial cells; format: functional
In short: (§2)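 PAO1 biofilm grown 24 h batch then 24 h continuous flow on coupons, exposed to 10 mg/liter agent unstirred. Biofilm dislodged by sonication/vortexing, plate counted after 24 h at 37°C in triplicate. Log10 reduction plotted against concentration × contact time; CT for 2-log inactivation taken by extrapolating the curve. Experiments repeated 2–3 times.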

Pseudomonas aeruginosa [3] = assay: Ratio of antimicrobial activity against Pseudomonas aeruginosa PAO1 grown as biofilm assessed as concentration and time required inactivate 2 log bacterial cells to antimicrobial activity against Pseudomonas aeruginosa PAO1 grown as planktonic cells assessed as concentration and time required inactivate 2 log bacterial cells; format: functional
In short: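 Ratio computed as biofilm CT over planktonic CT for 2-log inactivation of PAO1. Biofilm values come from coupons exposed to 10 mg/liter agent. Planktonic values come from 10^6 CFU/ml suspensions exposed to 1 or 10 mg/liter. Both were measured by plate count.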

Pseudomonas aeruginosa [4] = assay: Antimicrobial activity against Pseudomonas aeruginosa PAO1 assessed as log reduction in bacterial count at 10 mg/L after 50 mins by plate count method; format: functional
In short: (§3)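 P. aeruginosa PAO1 biofilm grown on reactor coupons (24 h batch in 1/100-strength TSB, room temp, 100 rpm, then 24 h continuous flow in 1/300-strength TSB). Coupons rinsed and soaked unstirred in 10 mg/liter agent. Biofilm removed by sonication/vortexing in PBS. Counts by plate count (24 h, 37°C), CTC (1.6 μg/ml) or Syto9/propidium iodide stain on filtered cells, each normalized to DAPI total and to untreated biofilm; log10 reduction.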

Pseudomonas aeruginosa [5] = assay: Antimicrobial activity against Pseudomonas aeruginosa PAO1 grown as planktonic cells assessed as concentration and time required inactivate 1 log bacterial cells; format: functional
In short: (§4)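 Washed overnight PAO1 cultures at 10^6 CFU/ml in 50 ml, exposed to agent at 1 or 10 mg/liter (data averaged) in capped flasks with slow magnetic stirring. Survival by plate count only. Log10 reduction plotted against CT (mg·min/liter); CT90 or 2-log CT read or extrapolated from the curve.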

Pseudomonas aeruginosa [6] = assay: Antimicrobial activity against Pseudomonas aeruginosa PAO1 grown as planktonic cells assessed as concentration and time required inactivate 2 log bacterial cells; format: functional; in short: as §4
Pseudomonas aeruginosa [7] = assay: Antimicrobial activity against Pseudomonas aeruginosa PAO1 grown as biofilms; format: functional, organism-based; in short: as §2
Pseudomonas aeruginosa [8] = assay: Antimicrobial activity against Pseudomonas aeruginosa PAO1 grown as biofilm assessed as respiratory activity by CTC-DAPI staining; format: functional, organism-based; in short: as §1
Pseudomonas aeruginosa [9] = assay: Antimicrobial activity against Pseudomonas aeruginosa PAO1 assessed as log reduction in bacterial count at 10 mg/L after 50 mins by BacLight Live/Dead staining; format: functional; in short: as §3
Pseudomonas aeruginosa [10] = assay: Antimicrobial activity against Pseudomonas aeruginosa PAO1 assessed as log reduction in bacterial count at 10 mg/L after 50 mins by CTC staining; format: functional; in short: as §3

NC[C@H]1O[C@H](O[C@H]2[C@H](O)[C@@H](O[C@H]3O[C@H](CO)[C@@H](O)[C@H](N)[C@H]3O)[C@H](N)C[C@@H]2N)[C@H](N)C[C@@H]1O [TOBRAMYCIN]
Activity (Pseudomonas aeruginosa [1]): 70%
Activity (Pseudomonas aeruginosa [2]): 1000 mg·min/L
Ratio (Pseudomonas aeruginosa [3]): 33
FC (Pseudomonas aeruginosa [4]): 1.5
Activity (Pseudomonas aeruginosa [5]): 20 mg·min/L
Activity (Pseudomonas aeruginosa [6]): 30 mg·min/L
Activity (Pseudomonas aeruginosa [7]): Active
Activity (Pseudomonas aeruginosa [8]): Active
FC (Pseudomonas aeruginosa [9]): 0.2
FC (Pseudomonas aeruginosa [10]): 0.9
